Results from ChEMBL document CHEMBL1275302, “Synthesis and in vitro antiproliferative activity of 5-alkyl-12(H)-quino[3,4-b] [1,4]benzothiazinium salts” (Eur J Med Chem, 2010).
Converted amounts (≈) assume the structure as drawn. The source made the active and inactive calls. No cut-off for these calls is given here.

Assays:
Format in all cases: functional, cell-based
HCT-116 [1] = experiment: Antiproliferative activity against human HCT116 cells after 24 hrs by MTS assay; details: HCT-116, 24 h
Outline: (§1)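 Cells kept at 37 °C, 5% CO2; seeded 1 × 10⁴ cells/well in D-MEM with 12% FCS, streptomycin and penicillin. After 24 h (about 80% confluent), aqueous stocks (DMSO added if needed) diluted in medium and added at various concentrations, 12 or 24 h incubation. Cells washed in PBS, resuspended in Phenol Red-free DMEM with MTS; formazan absorbance read. Survival as % of control; mean ± SD of three experiments; IC50 determined.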

[2] = tested on: Lewis lung carcinoma cell line; experiment: Antiproliferative activity against mouse LLC cells after 24 hrs by MTS assay; outline: as §1
HCT-116 [3] = experiment: Antiproliferative activity against human HCT116 cells at 0.1 to 100 ug/ml after 24 hrs by MTS assay; outline: as §1
[4] = tested on: Lewis lung carcinoma cell line; experiment: Antiproliferative activity against mouse LLC cells at 0.1 to 100 ug/ml after 24 hrs by MTS assay; outline: as §1

SMILES	IC50 (HCT-116 [1]) [µg/mL]	IC50 [2] [µg/mL]	Activity (HCT-116 [3])	Activity [4]
CCCC[n+]1cc2c(c3ccccc31)Nc1ccccc1S2.[Br-]	14.4	14		
COc1cccc2c1C(=O)c1c(O)c3c(c(O)c1C2=O)C[C@@](O)(C(=O)CO)C[C@@H]3O[C@H]1C[C@H](N)[C@H](O)[C@H](C)O1 [DOXORUBICIN]	3.3 (≈ 6.07 µM)	3.7 (≈ 6.81 µM)		
C[n+]1cc2c(c3ccccc31)Nc1cc(N)ccc1S2.[Cl-]	2.2	4.7		
C[n+]1cc2c(c3ccccc31)Nc1c(O)cccc1S2			inactive	inactive
CCCCCCCCCC[n+]1cc2c(c3ccccc31)Nc1ccccc1S2.[Br-]	19.6	17.1		
C[n+]1cc2c(c3ccccc31)Nc1ccc(F)cc1S2.[Cl-]	6.7	6.4		
Cc1ccc2c(c1)Sc1c[n+](C)c3ccccc3c1N2.[Cl-]	4.4	8.8		
C[n+]1cc2c(c3ccccc31)Nc1ccc(Br)cc1S2.[Cl-]	6.9	6.5		
C[n+]1cc2c(c3ccccc31)Nc1cccnc1S2.[Cl-]	17.2	13.2		
C[n+]1cc2c(c3ccccc31)Nc1ccc(Cl)cc1S2.[Cl-]	7.4	5.4		
C[n+]1cc2c(c3ccccc31)Nc1ccc(O)cc1S2.[Cl-]	6.7	7.2		
C[n+]1cc2c(c3ccccc31)Nc1c(N)cccc1S2			inactive	inactive
C[n+]1cc2c(c3ccccc31)Nc1ccc(N)cc1S2.[Cl-]	5.1	8.9		
Cc1cccc2c1Nc1c(c[n+](C)c3ccccc13)S2			inactive	inactive
C[n+]1cc2c(c3ccccc31)Nc1ccccc1S2.[Cl-]	7.8	2.3		
C[n+]1cc2c(c3ccccc31)Nc1cc(O)ccc1S2.[Cl-]	7.6	5.7		
